Experiment [1] concerns Escherichia coli. Description: Antibacterial activity against Escherichia coli DH10B harboring Tn1721-tet(A) carrying plasmid by broth microdilution assay. It is filed as functional. Particulars: K-12 DH10B. In short, it runs like this: (§1)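 Tigecycline MIC by broth microdilution using a commercial tigecycline panel with freshly prepared Mueller-Hinton II broth less than 12 h old. Susceptible, intermediate or resistant category assigned by EUCAST clinical breakpoints.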
(In general: Broth dilution looks for growth in wells or tubes with falling amounts of substance.)

The test system of experiment [2] is Escherichia coli. The experiment is described as follows: Antibacterial activity against Escherichia coli DH10B expressing SK2 plasmid by broth microdilution assay. It is filed as functional. Particulars: K-12 DH10B. Summed up:
(§2)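 MIC by broth microdilution on a commercial ready-made drug panel, using freshly prepared Mueller-Hinton II broth (under 12 h old). MIC categories interpreted against EUCAST clinical breakpoints (susceptible, intermediate or resistant).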

The subject of experiment [3] is Salmonella enterica. Description: Antibacterial activity against wild type Salmonella enterica TY2313 by broth microdilution assay. It is filed as functional. Summed up: as §2
A short description of experiment [4]: Antibacterial activity against Salmonella enterica serovar Hadar VA5649 harboring wild type ramR-2313 gene by both microdilution assay. It is filed as functional, Salmonella enterica subsp. enterica serovar Hadar. In short, it runs like this:
as §1

The nature of experiment [5]: Antibacterial activity against Salmonella enterica serovar Hadar VA5649 expressing ACYC177 plasmid by both microdilution assay. It is filed as functional, Salmonella enterica subsp. enterica serovar Hadar. Summed up:
as §1

Experiment [6] in a line: Antibacterial activity against Salmonella enterica serovar Hadar VA5649 by both microdilution assay. It is filed as functional, Salmonella enterica subsp. enterica serovar Hadar. In short, it runs like this:
as §1

Experiment [7] relates to Escherichia coli. The experiment is described as follows: Antibacterial activity against Escherichia coli DH10B by broth microdilution assay. It is filed as functional. Particulars: K-12 DH10B. In short, it runs like this:
as §2

Experiment [8] in a line: Antibacterial activity against Salmonella enterica serovar Hadar VA5649 harboring ramR-5649 mutant gene by both microdilution assay. It is filed as functional, Salmonella enterica subsp. enterica serovar Hadar. In short, it runs like this: as §1
The subject of experiment [9] is Escherichia coli. Description: Antibacterial activity against Escherichia coli DH10B expressing Tn1721-tet(A) carrying plasmid SK2 by broth microdilution assay. It is filed as functional. The following applies: K-12 DH10B. In short, it runs like this:
as §1

The nature of experiment [10]: Antibacterial activity against Salmonella enterica serovar Hadar VA5649 harboring wild type ramR-2313 gene by Etest method. It is filed as functional, Salmonella enterica subsp. enterica serovar Hadar.
The nature of experiment [11]: Antibacterial activity against Salmonella enterica serovar Hadar VA5649 by Etest method. It is filed as functional, Salmonella enterica subsp. enterica serovar Hadar.
Experiment [12] in a line: Antibacterial activity against Salmonella enterica serovar Hadar VA5649 expressing ACYC177 plasmid by Etest method. It is filed as functional, Salmonella enterica subsp. enterica serovar Hadar.
Experiment [13] in a line: Antibacterial activity against Salmonella enterica serovar Hadar VA5649 harboring ramR-5649 mutant gene by Etest method. It is filed as functional, Salmonella enterica subsp. enterica serovar Hadar.
For experiment [14], the system named is Escherichia coli. The experiment is described as follows: Antibacterial activity against Escherichia coli DH10B expressing Tn1721-tet(A) carrying plasmid SK2 by Etest method. It is filed as functional. Particulars: K-12 DH10B.
Experiment [15] has as its system Escherichia coli. The experiment is described as follows: Antibacterial activity against Escherichia coli DH10B by Etest method. It is filed as functional. Particulars: K-12 DH10B.
Experiment [16] deals with Escherichia coli. The experiment is described as follows: Antibacterial activity against Escherichia coli DH10B expressing SK2 plasmid by Etest method. The following applies: K-12 DH10B. It is filed as functional.
For experiment [17], the system named is Escherichia coli. The experiment is described as follows: Antibacterial activity against Escherichia coli DH10B harboring Tn1721-tet(A) carrying plasmid by Etest method. Particulars: K-12 DH10B. It is filed as functional.
Experiment [18] deals with Salmonella enterica. Description: Antibacterial activity against wild type Salmonella enterica TY2313 by Etest method. It is filed as functional.

This passage reports MIC results from ChEMBL document CHEMBL1240379, “Combined ramR mutation and presence of a Tn1721-associated tet(A) variant in a clinical isolate of Salmonella enterica serovar Hadar resistant to tigecycline” (2010).

In brackets after ≈: the same amount, converted by molar mass.

For the compound `CN(C)c1cc(NC(=O)CNC(C)(C)C)c(O)c2c1C[C@H]1C[C@H]3[C@H](N(C)C)C(O)=C(C(N)=O)C(=O)[C@@]3(O)C(O)=C1C2=O` [TIGECYCLINE], the MIC in experiment [1] turned out to be 0.25 µg/mL (≈ 0.427 µM); in experiment [2] it was 0.065 µg/mL (≈ 0.111 µM); in [3], 0.25 µg/mL (≈ 0.427 µM); in [4], 2 µg/mL (≈ 3.41 µM); in [5], 16 µg/mL (≈ 27.3 µM); in experiment [6], 16 µg/mL (≈ 27.3 µM). Also, the figures for the minimum inhibitory concentration (MIC) in [7], in experiment [8] and in experiment [9] were 0.065 µg/mL (≈ 0.111 µM), 16 µg/mL (≈ 27.3 µM) and 0.25 µg/mL (≈ 0.427 µM), respectively.
On to `O=C(O)c1cn(C2CC2)c2cc(N3CCNCC3)c(F)cc2c1=O` [CIPROFLOXACIN], for which the MIC in experiment [10] was found to be 0.25 µg/mL (≈ 0.754 µM); in [11], 1 µg/mL (≈ 3.02 µM); in experiment [12] it was 1 µg/mL (≈ 3.02 µM); in [13], 1 µg/mL (≈ 3.02 µM).
For `CN(C)c1ccc(O)c2c1C[C@H]1C[C@H]3[C@H](N(C)C)C(O)=C(C(N)=O)C(=O)[C@@]3(O)C(O)=C1C2=O` [MINOCYCLINE], the minimum inhibitory concentration (MIC) in experiment [14] was determined as 8 µg/mL (≈ 17.5 µM); in experiment [11], 32 µg/mL (≈ 69.9 µM); in experiment [15], 0.75 µg/mL (≈ 1.64 µM); in experiment [16], 0.75 µg/mL (≈ 1.64 µM); in experiment [17], 8 µg/mL (≈ 17.5 µM).
As for `O=C(N[C@H](CO)[C@H](O)c1ccc([N+](=O)[O-])cc1)C(Cl)Cl` [CHLORAMPHENICOL], the minimum inhibitory concentration (MIC) worked out at 2 µg/mL (≈ 6.19 µM) in [10]; 8 µg/mL (≈ 24.8 µM) in experiment [11]; 8 µg/mL (≈ 24.8 µM) in [12]; 8 µg/mL (≈ 24.8 µM) in experiment [13]; 2 µg/mL (≈ 6.19 µM) in experiment [18].

What is called MIC is the lowest concentration found to suppress growth. Read a low MIC as greater potency.
